Legend:
[1] = target: Serine/threonine-protein kinase pim-1 (Homo sapiens, UniProt P11309); experiment: Inhibition of Pim1 (unknown origin)
cells = details: Homo sapiens, MINO
[2] = target: Calcium/calmodulin-dependent protein kinase type II subunit alpha (Homo sapiens, UniProt Q9UQM7); experiment: Inhibition of CAMK2A (unknown origin)
HCC1187 = experiment: Antiproliferative activity against human HCC1187 cells assessed as inhibition of cell viability incubated for 3 to 5 days by Celltiter-Glo luminescent assay; format: functional, cell-based
HCC38 = experiment: Antiproliferative activity against human HCC38 cells assessed as inhibition of cell viability incubated for 3 to 5 days by Celltiter-Glo luminescent assay; format: functional, cell-based
NCI-H211 = experiment: Antiproliferative activity against human NCI-H211 cells assessed as inhibition of cell viability incubated for 3 to 5 days by Celltiter-Glo luminescent assay; format: functional, cell-based
L-363 = experiment: Antiproliferative activity against human L-363 cells assessed as inhibition of cell viability incubated for 3 to 5 days by Celltiter-Glo luminescent assay; format: functional, cell-based
MDA-MB-468 = experiment: Antiproliferative activity against human MDA-MB-468 cells assessed as inhibition of cell viability incubated for 3 to 5 days by Celltiter-Glo luminescent assay; format: functional, cell-based
NCI-H209 = experiment: Antiproliferative activity against human NCI-H209 cells assessed as inhibition of cell viability incubated for 3 to 5 days by Celltiter-Glo luminescent assay; format: functional, cell-based
NCI-H23 = experiment: Antiproliferative activity against human NCI-H23 cells assessed as inhibition of cell viability incubated for 3 to 5 days by Celltiter-Glo luminescent assay; format: functional, cell-based
HCC1806 = experiment: Antiproliferative activity against human HCC1806 cells assessed as inhibition of cell viability incubated for 3 to 5 days by Celltiter-Glo luminescent assay; format: functional, cell-based
[3] = target: Dual specificity tyrosine-phosphorylation-regulated kinase 1A (Homo sapiens, UniProt Q13627); experiment: Inhibition of Dyrk1A (unknown origin)
HCC4006 = experiment: Antiproliferative activity against human HCC4006 cells assessed as inhibition of cell viability incubated for 3 to 5 days by Celltiter-Glo luminescent assay; format: functional, cell-based
DB = experiment: Antiproliferative activity against human DB cells assessed as inhibition of cell viability incubated for 3 to 5 days by Celltiter-Glo luminescent assay; format: functional, cell-based
CWR22R = experiment: Antiproliferative activity against human 22Rv1 cells assessed as inhibition of cell viability incubated for 3 to 5 days by Celltiter-Glo luminescent assay; format: functional, cell-based
[4] = Cmax in CB17 SCID mouse xenografted with LuCaP-77 CR cell at 50 mg/kg, ip administered for 7 days; format: ADME, organism-based; details: in vivo, time 7 day
[5] = target: Tyrosine-protein kinase JAK2 (Homo sapiens, UniProt O60674); experiment: Inhibition of JAK2 (unknown origin)
[6] = target: Mitogen-activated protein kinase kinase kinase kinase 4 (Homo sapiens, UniProt O95819); experiment: Inhibition of MAP4K4 (unknown origin)
[7] = target: Ribosomal protein S6 kinase alpha-3 (Homo sapiens, UniProt P51812); experiment: Inhibition of Rsk2 (unknown origin)
[8] = target: Serine/threonine-protein kinase TBK1 (Homo sapiens, UniProt Q9UHD2); experiment: Inhibition of TBK1 (unknown origin)
VCaP = experiment: Antiproliferative activity against human VCaP cells assessed as inhibition of cell viability incubated for 3 to 5 days by Celltiter-Glo luminescent assay; format: functional, cell-based
[9] = Inhibition of CDK9/Cyclin K (unknown origin); set-up: species or system Homo sapiens
[10] = target: Serine/threonine-protein kinase Sgk1 (Homo sapiens, UniProt O00141); experiment: Inhibition of SGK1 (unknown origin)
Farage = experiment: Antiproliferative activity against human Farage cells assessed as inhibition of cell viability incubated for 3 to 5 days by Celltiter-Glo luminescent assay; format: functional, cell-based
[11] = target: Histone acetyltransferase p300 (Homo sapiens, UniProt Q09472)
Toledo = experiment: Antiproliferative activity against human Toledo cells assessed as inhibition of cell viability incubated for 3 to 5 days by Celltiter-Glo luminescent assay; format: functional, cell-based
[12] = target: Epithelial discoidin domain-containing receptor 1 (Homo sapiens, UniProt Q08345); experiment: Inhibition of DDR1 (unknown origin)
MAO-B = MAO-B (Homo sapiens, UniProt P27338); experiment: Inhibition of human recombinant MAO-B at 10 uM by radioligand binding assay relative to control
HCC1599 = experiment: Antiproliferative activity against human HCC1599 cells assessed as inhibition of cell viability incubated for 3 to 5 days by Celltiter-Glo luminescent assay; format: functional, cell-based
[13] = target: T1, CREB-binding protein/Histone acetyltransferase p300 (Homo sapiens, UniProt Q09472+Q92793); experiment: Inhibition of p300/CBP in human 22Rv1 cells assessed as reduction in H3K18Ac level incubated for 3 hrs by Hoechst 33342 staining based high content microscopy analysis; format: cell-based
Procedure, shortened: (§1)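 Cells received an 8-point half-log dilution series from 10 µM. They were then fixed in 10% formaldehyde (10 min, RT), permeabilised with 0.1% Triton X-100 and blocked with 1% BSA for 1 h. Primary antibodies were applied overnight at 4 °C, followed by Alexa488 anti-rabbit, Alexa555 anti-mouse and Hoechst 33342 for 1 h. Fifteen fields per well were imaged and average mean intensity taken. EC50 came from a sigmoidal fit.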

U-2940 = experiment: Antiproliferative activity against human U-2940 cells assessed as inhibition of cell viability incubated for 3 to 5 days by Celltiter-Glo luminescent assay; format: functional, cell-based
OCI-AML2 = experiment: Antiproliferative activity against human OCI-AML2 cells assessed as inhibition of cell viability incubated for 3 to 5 days by Celltiter-Glo luminescent assay; format: functional, cell-based
[14] = Cmax in CB17 SCID mouse xenografted with LuCaP-77 CR cell at 100 mg/kg, ip administered for 7 days; format: ADME, organism-based; details: in vivo, time 7 day
[15] = target: T1, CREB-binding protein/Histone acetyltransferase p300; experiment: Inhibition of p300/CBP in human 22Rv1 cells assessed as reduction in H3K18Ac level incubated for 24 hrs by Hoechst 33342 staining based high content microscopy analysis; format: cell-based; procedure, shortened: as §1
[16] = target: Death-associated protein kinase 3 (Homo sapiens, UniProt O43293); experiment: Inhibition of ZIPK (unknown origin)
Kasumi 1 = experiment: cells; details: Homo sapiens
SU-DHL-6 = experiment: Antiproliferative activity against human SU-DHL-6 cells assessed as inhibition of cell viability incubated for 3 to 5 days by Celltiter-Glo luminescent assay; format: functional, cell-based
NU-DUL-1 = experiment: Antiproliferative activity against human NU-DUL-1 cells assessed as inhibition of cell viability incubated for 3 to 5 days by Celltiter-Glo luminescent assay; format: functional, cell-based
Aurora kinase A = Aurora kinase A (Homo sapiens, UniProt O14965); experiment: Inhibition of Aurora2 (unknown origin)
[17] = target: Dual specificity protein kinase CLK2 (Homo sapiens, UniProt P49760); experiment: Inhibition of CLK2 (unknown origin)
CAL-120 = experiment: Antiproliferative activity against human CAL-120 cells assessed as inhibition of cell viability incubated for 3 to 5 days by Celltiter-Glo luminescent assay; format: functional, cell-based

T1 sequence (Q09472 whole entry, looked up): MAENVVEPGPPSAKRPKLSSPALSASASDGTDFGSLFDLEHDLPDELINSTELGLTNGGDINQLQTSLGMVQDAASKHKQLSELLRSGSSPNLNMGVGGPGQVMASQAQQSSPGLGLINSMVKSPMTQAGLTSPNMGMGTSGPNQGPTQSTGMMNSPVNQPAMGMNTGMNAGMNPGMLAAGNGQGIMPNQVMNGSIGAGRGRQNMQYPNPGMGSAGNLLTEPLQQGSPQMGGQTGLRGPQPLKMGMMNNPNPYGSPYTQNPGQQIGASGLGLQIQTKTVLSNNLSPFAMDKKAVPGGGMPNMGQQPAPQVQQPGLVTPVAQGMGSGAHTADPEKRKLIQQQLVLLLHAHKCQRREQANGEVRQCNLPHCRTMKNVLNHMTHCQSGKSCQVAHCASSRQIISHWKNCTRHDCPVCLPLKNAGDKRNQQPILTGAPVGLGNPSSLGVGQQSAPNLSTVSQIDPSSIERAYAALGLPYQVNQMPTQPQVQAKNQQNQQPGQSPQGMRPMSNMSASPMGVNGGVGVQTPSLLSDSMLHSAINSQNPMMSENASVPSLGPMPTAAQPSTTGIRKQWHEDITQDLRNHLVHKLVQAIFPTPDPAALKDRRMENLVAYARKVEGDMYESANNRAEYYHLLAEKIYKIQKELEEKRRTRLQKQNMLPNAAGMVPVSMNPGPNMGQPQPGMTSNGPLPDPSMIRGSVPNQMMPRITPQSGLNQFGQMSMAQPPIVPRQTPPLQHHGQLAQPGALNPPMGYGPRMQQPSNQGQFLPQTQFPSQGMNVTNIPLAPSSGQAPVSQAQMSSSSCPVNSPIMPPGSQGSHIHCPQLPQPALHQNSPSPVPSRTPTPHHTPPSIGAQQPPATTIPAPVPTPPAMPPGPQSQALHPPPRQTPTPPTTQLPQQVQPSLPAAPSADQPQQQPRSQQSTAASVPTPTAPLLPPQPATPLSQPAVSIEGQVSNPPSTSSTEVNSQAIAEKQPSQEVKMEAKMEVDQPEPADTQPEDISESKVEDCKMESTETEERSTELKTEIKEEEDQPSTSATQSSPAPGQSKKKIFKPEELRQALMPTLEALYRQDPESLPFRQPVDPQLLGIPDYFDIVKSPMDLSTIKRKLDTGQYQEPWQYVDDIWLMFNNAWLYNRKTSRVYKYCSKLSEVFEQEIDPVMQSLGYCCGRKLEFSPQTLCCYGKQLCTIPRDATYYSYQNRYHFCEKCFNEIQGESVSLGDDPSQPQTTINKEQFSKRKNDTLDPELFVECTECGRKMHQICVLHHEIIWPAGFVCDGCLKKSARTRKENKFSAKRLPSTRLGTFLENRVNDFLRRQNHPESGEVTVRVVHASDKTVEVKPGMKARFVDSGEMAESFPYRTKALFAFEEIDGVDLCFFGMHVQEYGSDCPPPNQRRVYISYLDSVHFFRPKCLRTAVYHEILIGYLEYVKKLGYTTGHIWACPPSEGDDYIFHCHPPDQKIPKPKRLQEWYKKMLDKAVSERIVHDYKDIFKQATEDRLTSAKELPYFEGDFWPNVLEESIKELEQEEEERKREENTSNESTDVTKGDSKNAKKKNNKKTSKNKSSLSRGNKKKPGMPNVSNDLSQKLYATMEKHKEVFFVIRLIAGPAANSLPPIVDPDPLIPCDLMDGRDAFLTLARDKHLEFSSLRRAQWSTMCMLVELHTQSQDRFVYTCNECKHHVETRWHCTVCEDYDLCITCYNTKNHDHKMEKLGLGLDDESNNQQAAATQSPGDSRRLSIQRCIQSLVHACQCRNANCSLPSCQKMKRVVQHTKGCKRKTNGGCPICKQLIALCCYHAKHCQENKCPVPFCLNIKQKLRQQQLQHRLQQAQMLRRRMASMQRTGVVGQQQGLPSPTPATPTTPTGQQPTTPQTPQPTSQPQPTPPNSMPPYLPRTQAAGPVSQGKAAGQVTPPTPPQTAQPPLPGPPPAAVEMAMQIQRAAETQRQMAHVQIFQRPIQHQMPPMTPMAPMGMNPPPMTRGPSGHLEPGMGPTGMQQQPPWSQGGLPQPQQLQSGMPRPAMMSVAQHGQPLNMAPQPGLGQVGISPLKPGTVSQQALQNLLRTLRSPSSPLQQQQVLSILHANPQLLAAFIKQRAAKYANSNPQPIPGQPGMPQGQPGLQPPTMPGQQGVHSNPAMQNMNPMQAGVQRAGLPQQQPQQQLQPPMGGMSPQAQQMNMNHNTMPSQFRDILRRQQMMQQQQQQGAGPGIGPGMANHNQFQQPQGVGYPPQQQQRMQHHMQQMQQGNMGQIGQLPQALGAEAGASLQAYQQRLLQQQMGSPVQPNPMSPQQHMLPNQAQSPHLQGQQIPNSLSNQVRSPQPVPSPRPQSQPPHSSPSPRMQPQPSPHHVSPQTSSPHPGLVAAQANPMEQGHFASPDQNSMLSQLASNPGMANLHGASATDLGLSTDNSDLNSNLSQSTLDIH
T1 sequence (Q92793 whole entry, looked up): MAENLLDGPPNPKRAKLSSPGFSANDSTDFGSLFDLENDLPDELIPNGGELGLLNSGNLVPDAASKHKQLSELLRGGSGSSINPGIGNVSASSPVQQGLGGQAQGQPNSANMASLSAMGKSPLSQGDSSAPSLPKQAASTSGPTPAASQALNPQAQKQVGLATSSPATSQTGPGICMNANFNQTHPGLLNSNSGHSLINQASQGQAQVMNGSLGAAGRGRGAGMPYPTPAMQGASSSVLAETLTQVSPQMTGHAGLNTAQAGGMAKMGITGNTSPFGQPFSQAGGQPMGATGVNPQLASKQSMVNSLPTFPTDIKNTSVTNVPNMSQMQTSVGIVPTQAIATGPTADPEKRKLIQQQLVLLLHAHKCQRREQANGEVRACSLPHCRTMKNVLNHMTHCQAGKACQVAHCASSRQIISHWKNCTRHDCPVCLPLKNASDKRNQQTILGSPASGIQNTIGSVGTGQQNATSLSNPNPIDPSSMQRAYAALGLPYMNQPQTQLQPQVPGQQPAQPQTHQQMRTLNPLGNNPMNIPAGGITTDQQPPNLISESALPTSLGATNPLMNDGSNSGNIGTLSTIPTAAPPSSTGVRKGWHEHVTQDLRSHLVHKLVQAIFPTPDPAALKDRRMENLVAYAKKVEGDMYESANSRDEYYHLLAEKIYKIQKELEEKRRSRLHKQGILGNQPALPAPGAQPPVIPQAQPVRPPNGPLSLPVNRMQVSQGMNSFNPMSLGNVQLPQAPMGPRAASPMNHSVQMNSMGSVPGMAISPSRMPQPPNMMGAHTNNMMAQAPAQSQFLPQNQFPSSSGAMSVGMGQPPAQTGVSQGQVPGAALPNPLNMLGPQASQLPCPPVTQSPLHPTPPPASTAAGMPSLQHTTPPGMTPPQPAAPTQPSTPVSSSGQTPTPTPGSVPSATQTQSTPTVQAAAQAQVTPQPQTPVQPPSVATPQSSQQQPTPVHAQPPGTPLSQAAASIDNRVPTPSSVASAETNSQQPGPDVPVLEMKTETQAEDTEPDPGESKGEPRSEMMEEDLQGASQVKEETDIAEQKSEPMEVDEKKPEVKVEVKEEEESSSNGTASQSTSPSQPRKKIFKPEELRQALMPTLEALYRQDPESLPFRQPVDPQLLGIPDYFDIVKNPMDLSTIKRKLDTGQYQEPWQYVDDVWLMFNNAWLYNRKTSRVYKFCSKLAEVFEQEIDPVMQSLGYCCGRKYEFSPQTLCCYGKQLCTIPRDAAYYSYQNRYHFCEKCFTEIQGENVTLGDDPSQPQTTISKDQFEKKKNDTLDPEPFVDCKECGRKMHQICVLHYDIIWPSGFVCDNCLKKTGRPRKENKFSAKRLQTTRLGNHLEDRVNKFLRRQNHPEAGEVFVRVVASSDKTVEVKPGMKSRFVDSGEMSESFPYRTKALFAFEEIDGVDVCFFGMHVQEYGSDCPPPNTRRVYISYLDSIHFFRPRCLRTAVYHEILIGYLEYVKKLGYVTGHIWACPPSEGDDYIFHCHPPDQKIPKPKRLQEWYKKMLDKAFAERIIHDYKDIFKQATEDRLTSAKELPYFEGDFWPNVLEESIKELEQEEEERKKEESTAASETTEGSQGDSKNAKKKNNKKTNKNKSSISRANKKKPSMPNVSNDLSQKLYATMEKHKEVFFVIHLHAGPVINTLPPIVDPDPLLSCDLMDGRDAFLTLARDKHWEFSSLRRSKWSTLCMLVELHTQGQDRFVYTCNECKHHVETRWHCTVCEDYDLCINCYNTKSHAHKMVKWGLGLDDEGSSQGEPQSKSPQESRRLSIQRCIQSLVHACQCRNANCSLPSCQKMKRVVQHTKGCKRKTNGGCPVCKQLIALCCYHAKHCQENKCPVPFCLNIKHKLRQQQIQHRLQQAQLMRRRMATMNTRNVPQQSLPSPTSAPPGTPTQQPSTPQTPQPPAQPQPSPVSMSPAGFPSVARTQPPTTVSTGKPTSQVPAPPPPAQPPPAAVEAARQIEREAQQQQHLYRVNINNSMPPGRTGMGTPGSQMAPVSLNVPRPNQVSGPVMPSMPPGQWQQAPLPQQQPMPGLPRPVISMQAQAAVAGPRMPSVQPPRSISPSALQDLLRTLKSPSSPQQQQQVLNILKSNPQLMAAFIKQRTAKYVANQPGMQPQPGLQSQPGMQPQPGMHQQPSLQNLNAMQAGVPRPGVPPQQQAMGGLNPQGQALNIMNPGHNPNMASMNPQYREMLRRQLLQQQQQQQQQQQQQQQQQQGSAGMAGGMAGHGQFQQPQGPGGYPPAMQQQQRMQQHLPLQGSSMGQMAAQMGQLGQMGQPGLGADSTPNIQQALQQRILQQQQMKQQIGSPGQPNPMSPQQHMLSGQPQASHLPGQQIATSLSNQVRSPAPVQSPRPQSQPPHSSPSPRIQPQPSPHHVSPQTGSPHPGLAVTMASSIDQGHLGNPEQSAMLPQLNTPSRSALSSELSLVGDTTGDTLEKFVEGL
Sequence of Serine/threonine-protein kinase pim-1 (P11309 whole entry): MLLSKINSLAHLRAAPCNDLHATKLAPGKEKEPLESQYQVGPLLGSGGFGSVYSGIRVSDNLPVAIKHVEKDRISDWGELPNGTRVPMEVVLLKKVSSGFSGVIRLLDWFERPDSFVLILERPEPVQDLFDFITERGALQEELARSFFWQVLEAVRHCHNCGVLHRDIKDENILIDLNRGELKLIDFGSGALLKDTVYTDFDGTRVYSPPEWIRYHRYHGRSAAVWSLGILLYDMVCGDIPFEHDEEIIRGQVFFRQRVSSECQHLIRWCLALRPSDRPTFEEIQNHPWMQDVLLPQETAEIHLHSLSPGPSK

## CNC(=O)Nc1ccc2c(c1)CC[C@@]21OC(=O)N(CC(=O)N(Cc2ccc(F)cc2)[C@@H](C)C(F)(F)F)C1=O [A-485]
[1]
  IC50: > 10 µM
cells
  EC50: 0.53 µM
[2]
  IC50: > 10 µM
HCC1187
  EC50: > 10 µM
HCC38
  EC50: > 10 µM
NCI-H211
  EC50: 1.5 µM
L-363
  EC50: 0.51 µM
MDA-MB-468
  EC50: 0.38 µM
NCI-H209
  EC50: 0.4 µM
NCI-H23
  EC50: 1.79 µM
HCC1806
  EC50: 2.95 µM
[3]
  IC50: > 10 µM
HCC4006
  EC50: 4.64 µM
DB
  EC50: 0.77 µM
CWR22R
  EC50: 0.32 µM
[4]
  Cmax: 14700 ng/mL
[5]
  IC50: > 10 µM
[6]
  IC50: > 10 µM
[7]
  IC50: > 10 µM
[8]
  IC50: > 10 µM
VCaP
  EC50: 0.04 µM
[9]
  IC50: > 10 µM
[10]
  IC50: > 10 µM
Farage
  EC50: > 10 µM
[11]
  ΔTm: 5.8 °C
Toledo
  EC50: 0.49 µM
[12]
  IC50: > 10 µM
MAO-B
  inhibition at 10 µM: -20%
HCC1599
  EC50: 4.85 µM
[13]
  INH: 1.14 µM
U-2940
  EC50: 1.33 µM
OCI-AML2
  EC50: 2.03 µM
[14]
  Cmax: 75500 ng/mL
[15]
  INH: 3.79 µM
[16]
  IC50: > 10 µM
Kasumi 1
  EC50: 0.29 µM
SU-DHL-6
  EC50: 0.75 µM
NU-DUL-1
  EC50: 0.48 µM
Aurora kinase A
  IC50: > 10 µM
[17]
  IC50: > 10 µM
CAL-120
  EC50: > 10 µM
